# Results published in ChEMBL document CHEMBL1124186, “Synthesis and evaluation of tylosin-related macrolides modified at the aldehyde function: a new series of orally effective antibiotics” (1988).
# Legend:
# Mus musculus [1] = assay: Peripheral plasma levels in mice after oral administration of 100 mg/kg dose for 0.25 hr; type: functional, organism-based; parameters: dose 100 mg/kg
# Outline: (§1)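 Mice were given the compound orally and sampled for peripheral plasma at each time point. Plasma was assayed microbiologically against Micrococcus luteus seeded in Antibiotic Medium 1. Inhibition zone sizes were read, and concentrations were calculated from each compound's own standard curve. Each value is the mean of five mice per time point.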
# Streptococcus pneumoniae [2] = assay: In vitro antimicrobial activity against aerobic bacteria Streptococcus pneumoniae B1-438; type: functional, streptococcus pneum
# Haemophilus influenzae [3] = assay: In vitro antimicrobial activity against aerobic bacteria Haemophilus influenzae 465; type: functional
# Rattus norvegicus [4] = assay: Peripheral plasma levels in rats after oral administration of 100 mg/kg dose for 1 hr; type: functional, organism-based; parameters: dose 100 mg/kg
# Outline: (§2)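 Rats received 100 mg/kg orally and were sampled for peripheral plasma. Concentrations were measured by Micrococcus luteus agar-diffusion microbiological assay in Antibiotic Medium 1, with zone sizes converted using the standard curve for the appropriate compound. Each value is the average of three rats per time point.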
# Staphylococcus aureus [5] = assay: In vitro antimicrobial activity against aerobic bacteria Staphylococcus aureus 513E; type: functional
# Cutibacterium acnes = assay: In vitro antimicrobial activity against anaerobic bacteria propionibacterium acnes 79; type: functional
# Phocaeicola vulgatus = assay: In vitro antimicrobial activity against anaerobic bacteria bacteroides vulgatus 1211; type: functional
# Clostridium septicum = assay: In vitro antimicrobial activity against anaerobic bacteria clostridium septicum 1128; type: functional
# [6] = In vitro antimicrobial activity against anaerobic bacteria peptostreptococcus intermedius 1264; type: functional
# Collinsella aerofaciens = assay: In vitro antimicrobial activity against anaerobic bacteria eubacterium aerofaciens 1235; type: functional
# Bacteroides fragilis [7] = assay: In vitro antimicrobial activity against anaerobic bacteria bacteroides fragilis 1877; type: functional
# [8] = test system: Haemophilus parainfluenzae; assay: In vitro antimicrobial activity against aerobic bacteria Haemophilus parainfluenzae 9796; type: functional
# [9] = test system: Peptoniphilus asaccharolyticus; assay: In vitro antimicrobial activity against anaerobic bacteria peptococcus asaccharolyticus 1302; type: functional
# [10] = test system: Prevotella melaninogenica; assay: In vitro antimicrobial activity against anaerobic bacteria bacteroides melaninogenicus 2736; type: functional
# Staphylococcus aureus [11] = assay: In vitro antimicrobial activity against aerobic bacteria Staphylococcus aureus V135; type: functional
# Rattus norvegicus [12] = assay: Peripheral plasma levels in rats after oral administration of 100 mg/kg dose for 0.25 hr; type: functional, organism-based; parameters: dose 100 mg/kg; outline: as §2
# Streptococcus [13] = assay: In vitro antimicrobial activity against aerobic bacteria Streptococcus D 2041; type: functional
# Rattus norvegicus [14] = assay: Peripheral plasma levels in rats after oral administration of 100 mg/kg dose for 2 hr; type: functional, organism-based; parameters: dose 100 mg/kg; outline: as §2
# Streptococcus [15] = assay: In vitro antimicrobial activity against aerobic bacteria Streptococcus C 24; type: functional
# Streptococcus [16] = assay: In vitro antimicrobial activity against aerobic bacteria Streptococcus B 5; type: functional
# [17] = test system: Bacteroides thetaiotaomicron; assay: In vitro antimicrobial activity against anaerobic bacteria bacteroides thetaiotaomicron 1438; type: functional
# Fusobacterium = assay: In vitro antimicrobial activity against anaerobic bacteria fusobacterium symbiosum 1470; type: functional
# Bacteroides fragilis [18] = assay: In vitro antimicrobial activity against anaerobic bacteria bacteroides fragilis 111; type: functional
# Mus musculus [19] = assay: Peripheral plasma levels in mice after oral administration of 100 mg/kg dose for 0.5 hr; type: functional, organism-based; parameters: dose 100 mg/kg; outline: as §1
# Haemophilus influenzae [20] = assay: In vitro antimicrobial activity against aerobic bacteria Haemophilus influenzae MX366,; type: functional
# Rattus norvegicus [21] = assay: Peripheral plasma levels in rats after oral administration of 100 mg/kg dose for 4 hr; type: functional, organism-based; parameters: dose 100 mg/kg; outline: as §2
# Streptococcus [22] = assay: In vitro antimicrobial activity against aerobic bacteria Streptococcus B 8; type: functional
# Staphylococcus aureus [23] = assay: In vitro antimicrobial activity against aerobic bacteria Staphylococcus aureus V140,; type: functional
# Streptococcus sanguinis = assay: In vitro antimicrobial activity against aerobic bacteria Streptococcus sanguis MX132; type: functional
# Haemophilus influenzae [24] = assay: In vitro antimicrobial activity against aerobic bacteria Haemophilus influenzae 76; type: functional
# [25] = test system: Fusobacterium necrophorum; assay: In vitro antimicrobial activity against anaerobic bacteria usobacterium necrophorum 6054A; type: functional
# Streptococcus [26] = assay: In vitro antimicrobial activity against aerobic bacteria Streptococcus D 8043; type: functional
# Streptococcus [27] = assay: In vitro antimicrobial activity against aerobic bacteria Streptococcus G Kruder; type: functional
# Rattus norvegicus [28] = assay: Peripheral plasma levels in rats after oral administration of 100 mg/kg dose for 0.5 hr; type: functional, organism-based; parameters: dose 100 mg/kg; outline: as §2
# [29] = test system: Staphylococcus epidermidis; assay: In vitro antimicrobial activity against aerobic bacteria Streptococcus epi 222; type: functional
# [30] = test system: Prevotella melaninogenica; assay: In vitro antimicrobial activity against anaerobic bacteria bacteroides melaninogenicus 1856,; type: functional
# [31] = test system: Peptostreptococcus anaerobius; assay: In vitro antimicrobial activity against anaerobic bacteria eubacterium peptostreptococcus anaerobius 1428,; type: functional
# Clostridium perfringens = assay: In vitro antimicrobial activity against anaerobic bacteria clostridium perfringens 81,; type: functional
# Streptococcus [32] = assay: In vitro antimicrobial activity against aerobic bacteria Streptococcus D 9960; type: functional
# Streptococcus [33] = assay: In vitro antimicrobial activity against aerobic bacteria Streptococcus B 14; type: functional
# Eikenella corrodens = assay: In vitro antimicrobial activity against anaerobic bacteria bacteroides corrodens 1874; type: functional
# Bacteroides fragilis [34] = assay: In vitro antimicrobial activity against anaerobic bacteria bacteroides fragilis 1936B,; type: functional
# Mus musculus [35] = assay: Peripheral plasma levels in mice after oral administration of 100 mg/kg dose for 1 hr; type: functional, organism-based; parameters: dose 100 mg/kg; outline: as §1
# Clostridioides difficile = assay: In vitro antimicrobial activity against anaerobic bacteria Clostridium difficile 2994; type: functional
# Mus musculus [36] = assay: Peripheral plasma levels in mice after oral administration of 100 mg/kg dose for 2 hr; type: functional, organism-based; parameters: dose 100 mg/kg; outline: as §1
# Streptococcus pyogenes [37] = assay: In vivo effective dose against experimental infections in rodent caused by Streptococcus pyogenes C203 when administered orally; type: functional; settings: po
# Haemophilus influenzae [38] = assay: In vitro antimicrobial activity against Haemophilus influenzae.; type: functional
# [39] = test system: Staphylococcus epidermidis; assay: In vitro antimicrobial activity against Staphylococcus epidermidis EPI1; type: functional
# Enterococcus faecium = assay: In vitro antimicrobial activity against Streptococcus faecium X66; type: functional, streptococcus fae-cium
# Streptococcus pneumoniae [40] = assay: In vitro antimicrobial activity against Streptococcus pneumoniae; type: functional
# Streptococcus pyogenes [41] = assay: In vitro antimicrobial activity against Streptococcus pyogenes C203; type: functional
# Streptococcus pyogenes [42] = assay: In vivo effective dose against experimental infections in rodent caused by Streptococcus pyogenes C203 when administered sc; type: functional
# Staphylococcus aureus [43] = assay: In vitro antimicrobial activity against Staphylococcus aureus X1; type: functional
structure (smiles),measurement,setting,value
CC[C@H]1OC(=O)[C@H](C)[C@@H](O[C@H]2C[C@@](C)(OC)[C@@H](O)[C@H](C)O2)[C@H](C)[C@@H](O[C@@H]2O[C@H](C)C[C@H](N(C)C)[C@H]2O)[C@](C)(O)C[C@@H](C)C(=O)[C@H](C)[C@@H](O)[C@]1(C)O [ERYTHROMYCIN],Concentration,Mus musculus [1],2.5 µg ml-1 ml-1
same,MIC,Streptococcus pneumoniae [2],6 µg/mL
same,MIC,Haemophilus influenzae [3],4 µg/mL
same,Concentration,Rattus norvegicus [4],0.1 µg ml-1 ml-1
same,MIC,Staphylococcus aureus [5],0.25 µg/mL
same,MIC,Cutibacterium acnes,< 0.5 µg/mL
same,MIC,Phocaeicola vulgatus,< 0.5 µg/mL
same,MIC,Clostridium septicum,< 0.5 µg/mL
same,MIC,[6],< 0.5 µg/mL
same,MIC,Collinsella aerofaciens,< 0.5 µg/mL
same,MIC,Bacteroides fragilis [7],4 µg/mL
same,MIC,[8],4 µg/mL
same,MIC,[9],8 µg/mL
same,MIC,[10],1 µg/mL
same,MIC,Staphylococcus aureus [11],0.25 µg/mL
same,Concentration,Rattus norvegicus [12],0.1 µg ml-1 ml-1
same,MIC,Streptococcus [13],1 µg/mL
same,Concentration,Rattus norvegicus [14],0.2 µg ml-1 ml-1
same,MIC,Streptococcus [15],0.12 µg/mL
same,MIC,Streptococcus [16],0.06 µg/mL
same,MIC,[17],1 µg/mL
same,MIC,Fusobacterium,2 µg/mL
same,MIC,Bacteroides fragilis [18],1 µg/mL
same,Concentration,Mus musculus [19],5.6 µg ml-1 ml-1
same,MIC,Haemophilus influenzae [20],4 µg/mL
same,Concentration,Rattus norvegicus [21],0.4 µg ml-1 ml-1
same,MIC,Streptococcus [22],0.06 µg/mL
same,MIC,Staphylococcus aureus [23],0.25 µg/mL
same,MIC,Streptococcus sanguinis,0.03 µg/mL
same,MIC,Haemophilus influenzae [24],2 µg/mL
same,MIC,[25],2 µg/mL
same,MIC,Streptococcus [26],0.06 µg/mL
same,MIC,Streptococcus [27],0.1 µg/mL
same,Concentration,Rattus norvegicus [28],0.1 µg ml-1 ml-1
same,MIC,[29],0.06 µg/mL
same,MIC,[30],2 µg/mL
same,MIC,[31],1 µg/mL
same,MIC,Clostridium perfringens,< 0.5 µg/mL
same,MIC,Streptococcus [32],2 µg/mL
same,MIC,Streptococcus [33],0.12 µg/mL
same,MIC,Eikenella corrodens,1 µg/mL
same,MIC,Bacteroides fragilis [34],2 µg/mL
same,Concentration,Mus musculus [35],2.7 µg ml-1 ml-1
same,MIC,Clostridioides difficile,< 0.5 µg/mL
same,Concentration,Mus musculus [36],0.7 µg ml-1 ml-1
CC[C@H]1OC(=O)C[C@@H](O)[C@H](C)[C@@H](O[C@@H]2O[C@H](C)[C@@H](O)[C@H](N(C)C)[C@H]2O)[C@@H](CC=O)C[C@@H](C)C(=O)/C=C/C(C)=C/[C@@H]1CO[C@@H]1O[C@H](C)[C@@H](O)[C@@H](O)[C@H]1OC,ED50,Streptococcus pyogenes [37],81 mg/kg
same,MIC,Haemophilus influenzae [38],8 µg/mL
same,MIC,[39],2 µg/mL
same,MIC,Enterococcus faecium,4 µg/mL
same,MIC,Streptococcus pneumoniae [40],0.25 µg/mL
same,MIC,Streptococcus pyogenes [41],0.25 µg/mL
same,ED50,Streptococcus pyogenes [42],1.8 mg/kg
same,MIC,Staphylococcus aureus [43],2 µg/mL
CC[C@H]1OC(=O)C[C@@H](O)[C@H](C)[C@@H](O[C@@H]2O[C@H](C)[C@@H](O)[C@H](N(C)C)[C@H]2O)[C@@H](CCNCCc2ccccc2)C[C@@H](C)C(=O)/C=C/C(C)=C/[C@@H]1CO[C@@H]1O[C@H](C)[C@@H](O)[C@@H](OC)[C@H]1OC,ED50,Streptococcus pyogenes [37],55 mg/kg
same,MIC,Haemophilus influenzae [38],8 µg/mL
same,MIC,[39],0.5 µg/mL
same,MIC,Enterococcus faecium,8 µg/mL
same,MIC,Streptococcus pneumoniae [40],1 µg/mL
same,MIC,Streptococcus pyogenes [41],0.25 µg/mL
same,ED50,Streptococcus pyogenes [42],> 1.6 mg/kg
same,MIC,Staphylococcus aureus [43],0.5 µg/mL
CC[C@H]1OC(=O)C[C@@H](O)[C@H](C)[C@@H](O[C@@H]2O[C@H](C)[C@@H](O)[C@H](N(C)C)[C@H]2O)[C@@H](CCS(=O)(=O)c2ccc(C)cc2)C[C@@H](C)C(=O)/C=C/C(C)=C/[C@@H]1CO[C@@H]1O[C@H](C)[C@@H](O)[C@@H](OC)[C@H]1OC,ED50,Streptococcus pyogenes [37],> 50 mg/kg
same,MIC,Haemophilus influenzae [38],16 µg/mL
same,MIC,[39],0.25 µg/mL
same,MIC,Enterococcus faecium,8 µg/mL
same,MIC,Streptococcus pneumoniae [40],1 µg/mL
same,MIC,Streptococcus pyogenes [41],1 µg/mL
same,ED50,Streptococcus pyogenes [42],4.2 mg/kg
same,MIC,Staphylococcus aureus [43],0.25 µg/mL
